# Paper PMC3785103 (Molecular pharmaceutics, 2013)
# Read-outs that look alike come from different tables or passages of the source. [ ]: non-standard residue; d: D form. d2Nal = N[C@H](Cc1ccc2ccccc2c1)C(=O)O; Nle = CCCC[C@H](N)C(=O)O
# Columns and labels:
# in vivo = conditions: female, nu/nu, mouse
# [1] = test system: A375/MC1R and A375 xenograft tumors; assay: in vivo; conditions: female, nu/nu, mouse, 5 nmol/kg
# MC1R = conditions: read-out: Ki for MC1R, cited from earlier work
# MC5R [2] = assay: Co-injection of MC5R-selective ligand to block kidney uptake of probe; assay type: in vivo, mouse; conditions: 5 nmol/kg MC1RL-800 co-injected with 1 nmol/kg MC5R-selective ligand, 2 h
# Procedure, shortened: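 Female nu/nu mice (6–8 weeks) carried s.c. xenografts: 1 × 10⁶ A375/MC1R cells in the right flank and parental A375 cells in the left. At 500–800 mm³ tumor volume, mice received 5 nmol/kg MC1R ligand–IRDye800CW i.v. (tail vein, in 100 μL sterile saline) co-injected with 1 nmol/kg MC5R-specific ligand. Fluorescence imaging used mean pre-injection tumor signal subtracted from normalized post-injection ROI intensities.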
# [3] = design: species or system mouse; conditions: mean±s.d. of 10 simulations
# MC5R [4] = conditions: read-out: Ki for MC5R; unlabeled peptide ligands; cited from earlier work
Compound,"half-life (in vivo; 5 nmol/kg, half-life (clearance) in the tumor)",half-life (in vivo; half-life (clearance) in negative tissue),half-life (clearance) in the tumor [1],Ki (MC1R; NIRF dye conjugates),decrease of A375/MC1R tumor signal (MC5R [2]),"Kki, rate of accumulation of ligand in the kidney specific binding compartment [3]","Kko, rate of clearance of ligand from kidney back to the bloodstream [3]","Kni, rate of accumulation in non-specific tissue [3]","Kno, rate of clearance from non-specific tissue [3]","Kto, rate of clearance from tumor specific binding compartment [3]","Kti, rate of probe accumulation in tumor specific binding compartment ([3]; fit to 3 nmol/kg ex vivo data)",Ki (MC5R [4]),Ki (MC1R; unlabeled peptide ligands)
"CC1(C)C(=CC=C2CCCC(C=CC3=[N+](CCCCS(=O)(=O)[O-])c4ccc(S(=O)(=O)O)cc4C3(C)C)=C2Oc2ccc(S(=O)(=O)O)cc2)N(CCCCCC(=O)NCCN2C(=O)CC(SCCC(=O)NCCCC[C@H](NC(=O)CNC(=O)[C@H](Cc3c[nH]c4ccccc34)NC(=O)[C@H](CCCNC(=N)N)NC(=O)[C@@H](Cc3ccccc3)NC(=O)[C@H](Cc3c[nH]cn3)NC(=O)CCCc3ccccc3)C(N)=O)C2=O)c2ccc(S(=O)(=O)O)cc21 (stereo partly drawn) [MC1RL-800, 4-phenylbutyryl-His-DPhe-Arg-Trp-Gly-Lys(Mpr-IRDye800CW)-NH2]",1320 min,960 min,~22 h,0.4 ± 0.1 nM,28%,1E-2+6.8E-3 (NU.h)^−1,0.96 ± 0.14 h⁻¹,1.8 ± 0.2 (NU.h)^−1,2.3 ± 0.6 h⁻¹,26+12 (h)^−1,2.7+1.4 (NU.h)^−1,,
H-YV[Nle]GH[d2Nal]R[dF]DRFG-NH2 [reference compound],,,,,,,,,,,,0.71 nM,5.6 nM
4-phenylbutyryl-His-DPhe-Arg-Trp-Gly-Lys(hex-5-ynoyl)-NH2 [unlabeled ligand],,,,,,,,,,,,46 nM,0.24 nM
